ChEMBL document CHEMBL1649493, “Genetic and biochemical characterization of the first extended-spectrum CARB-type beta-lactamase, RTG-4, from Acinetobacter baumannii” (Antimicrob Agents Chemother, 2009)
Values after ≈ are worked out from the molar mass of the structure shown.

Columns and labels:
[1] = tested on: Escherichia coli; experiment: Antibacterial activity against Escherichia coli TOP10 harboring beta-lactamase RTG4 gene by Etest method; assay type: functional
How it was run: (§1)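 MICs read by Etest on Mueller-Hinton agar plates incubated at 37°C. Recombinant E. coli TOP10 carried the cloned β-lactamase gene on plasmid pBK-CMV; the host strain alone was tested alongside.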

[2] = tested on: Escherichia coli; experiment: Antibacterial activity against Escherichia coli TOP10 harboring recombinant plasmid RTG4-S69 by Etest method; assay type: functional
[3] = tested on: Escherichia coli; experiment: Antibacterial activity against Escherichia coli TOP10 harboring recombinant plasmid RTG4-V49 by Etest method; assay type: functional
[4] = tested on: Escherichia coli; experiment: Antibacterial activity against Escherichia coli TOP10 harboring recombinant plasmid RTG4-S69-V49 by Etest method; assay type: functional
[5] = tested on: Escherichia coli; experiment: Antibacterial activity against Escherichia coli TOP10 harboring beta-lactamase RTG3 gene by Etest method; assay type: functional; how it was run: as §1
[6] = tested on: Acinetobacter baumannii; experiment: Antimicrobial activity against Acinetobacter baumannii by […]; assay type: functional
How it was run: (§2)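 MICs were determined by Etest on Mueller-Hinton agar at 37°C. Where indicated, clavulanic acid or tazobactam was added at 4 μg/ml.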

[7] = tested on: Acinetobacter baumannii; experiment: Antimicrobial activity against Acinetobacter baumannii CIP70.10 harboring beta-lactamase RTG4 gene by […]; assay type: functional
[8] = tested on: Acinetobacter baumannii; experiment: Antimicrobial activity against Acinetobacter baumannii CIP70.10 harboring beta-lactamase RTG3 gene by […]; assay type: functional
[9] = tested on: Acinetobacter baumannii; experiment: Antimicrobial activity against Acinetobacter baumannii CIP70.10 by […]; assay type: functional
[10] = Ratio of Kcat to Km for recombinant beta-lactamase RTG4 expressed in Escherichia coli TOP10 by nitrocefin hydrolysis assay
[11] = Activity of recombinant beta-lactamase RTG4 expressed in Escherichia coli TOP10 assessed as Ratio of Kcat to Km by nitrocefin hydrolysis assay relative to benzylpenicillin; parameters: scale not given: the % may be the effect or the level left
[12] = tested on: Escherichia coli; experiment: Antibacterial activity against Escherichia coli TOP10 harboring beta-lactamase RTG4 gene by Etest method in presence of 4 ug/ml beta-lactamase inhibitor clavulanic acid; assay type: functional
How it was run: (§3)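 MICs read by Etest on Mueller-Hinton agar at 37°C, with β-lactams combined with clavulanic acid at 4 μg/ml. The strains were E. coli TOP10 carrying the cloned RTG gene or the site-directed mutant plasmids (Thr69Ser, Ala49Val, or both).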

[13] = tested on: Escherichia coli; experiment: Antibacterial activity against Escherichia coli TOP10 harboring recombinant plasmid RTG4-S69 by Etest method in presence of 4 ug/ml beta-lactamase inhibitor clavulanic acid; assay type: functional; how it was run: as §3
[14] = tested on: Escherichia coli; experiment: Antibacterial activity against Escherichia coli TOP10 harboring recombinant plasmid RTG4-V49 by Etest method in presence of 4 ug/ml beta-lactamase inhibitor clavulanic acid; assay type: functional; how it was run: as §3
[15] = tested on: Escherichia coli; experiment: Antibacterial activity against Escherichia coli TOP10 harboring recombinant plasmid RTG4-S69-V49 by Etest method in presence of 4 ug/ml beta-lactamase inhibitor clavulanic acid; assay type: functional; how it was run: as §3
[16] = tested on: Escherichia coli; experiment: Antibacterial activity against Escherichia coli TOP10 harboring beta-lactamase RTG3 gene by Etest method in presence of 4 ug/ml beta-lactamase inhibitor clavulanic acid; assay type: functional; how it was run: as §3
[17] = tested on: Escherichia coli; experiment: Antibacterial activity against Escherichia coli TOP10 by Etest method; assay type: functional; how it was run: as §1
[18] = tested on: Escherichia coli; experiment: Antibacterial activity against Escherichia coli TOP10 by Etest method in presence of 4 ug/ml beta-lactamase inhibitor clavulanic acid; assay type: functional
How it was run: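 MICs by Etest on Mueller-Hinton agar plates incubated at 37°C, with clavulanic acid at a fixed 4 μg/ml. The E. coli TOP10 host was tested with recombinant plasmids carrying the cloned HindIII fragment encoding RTG-4 or its site-directed variants (T69S, A49V).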

[19] = tested on: Acinetobacter baumannii; experiment: Antimicrobial activity against Acinetobacter baumannii by […] in presence of 4 ug/ml beta-lactamase inhibitor clavulanic acid; assay type: functional; how it was run: as §2
[20] = tested on: Acinetobacter baumannii; experiment: Antimicrobial activity against Acinetobacter baumannii CIP70.10 harboring beta-lactamase RTG4 gene by […] in presence of 4 ug/ml beta-lactamase inhibitor clavulanic acid; assay type: functional
[21] = tested on: Acinetobacter baumannii; experiment: Antimicrobial activity against Acinetobacter baumannii CIP70.10 harboring beta-lactamase RTG3 gene by […] in presence of 4 ug/ml beta-lactamase inhibitor clavulanic acid; assay type: functional
[22] = tested on: Acinetobacter baumannii; experiment: Antimicrobial activity against Acinetobacter baumannii CIP70.10 by […] in presence of 4 ug/ml beta-lactamase inhibitor clavulanic acid; assay type: functional; how it was run: as §2
[23] = Inhibition of recombinant beta-lactamase RTG4 expressed in Escherichia coli TOP10 by benzylpenicillin hydrolysis assay
[24] = Inhibition of recombinant beta-lactamase RTG3 expressed in Escherichia coli TOP10 by benzylpenicillin hydrolysis assay
[25] = tested on: Acinetobacter baumannii; experiment: Antimicrobial activity against Acinetobacter baumannii by […] in presence of 4 ug/ml Tazobactam; assay type: functional; how it was run: as §2
[26] = tested on: Acinetobacter baumannii; experiment: Antimicrobial activity against Acinetobacter baumannii CIP70.10 harboring beta-lactamase RTG4 gene by […] in presence of 4 ug/ml Tazobactam; assay type: functional
[27] = tested on: Acinetobacter baumannii; experiment: Antimicrobial activity against Acinetobacter baumannii CIP70.10 harboring beta-lactamase RTG3 gene by […] in presence of 4 ug/ml Tazobactam; assay type: functional
[28] = tested on: Acinetobacter baumannii; experiment: Antimicrobial activity against Acinetobacter baumannii CIP70.10 by […] in presence of 4 ug/ml Tazobactam; assay type: functional; how it was run: as §2

Row | Structure (SMILES) | MIC [1] [µg/mL] | MIC [2] [µg/mL] | MIC [3] [µg/mL] | MIC [4] [µg/mL] | MIC [5] [µg/mL] | MIC [6] [µg/mL] | MIC [7] [µg/mL] | MIC [8] [µg/mL] | MIC [9] [µg/mL] | kcat/Km [10] [M⁻¹ s⁻¹] | Activity [11] [%] | MIC [17] [µg/mL] | further results
1 | CO/N=C(\C(=O)N[C@@H]1C(=O)N2C(C(=O)[O-])=C(C[N+]3(C)CCCC3)CS[C@H]12)c1csc(N)n1 | 4 (≈ 8.32 µM) | 0.5 | 4 | 0.5 | 0.06 (≈ 0.125 µM) | 32 (≈ 66.6 µM) | 64 (≈ 133 µM) | 4 (≈ 8.32 µM) | 1 (≈ 2.08 µM) | 1000 | 0.06 |  | 
2 | CC1(C)S[C@@H]2[C@H](NC(=O)COc3ccccc3)C(=O)N2[C@H]1C(=O)O |  |  |  |  |  |  |  |  |  | 2e+06 |  |  | 
3 | CC1(C)S[C@@H]2[C@H](NC(=O)[C@H](N)c3ccc(O)cc3)C(=O)N2[C@H]1C(=O)O [AMOXICILLIN] | > 256 | > 256 | > 256 | > 256 | 512 (≈ 1400 µM) | > 256 | > 256 | > 256 | 32 (≈ 87.6 µM) | 2e+06 | 120 | 2 (≈ 5.47 µM) | MIC [12]: 32 µg/mL; MIC [13]: 32 µg/mL; MIC [14]: 32 µg/mL; MIC [15]: 32 µg/mL; MIC [16]: 4 µg/mL; MIC [18]: 2 µg/mL; MIC [19]: 32 µg/mL; MIC [20]: 32 µg/mL; MIC [21]: 32 µg/mL; MIC [22]: 8 µg/mL
4 | CO/N=C(\C(=O)N[C@@H]1C(=O)N2C(C(=O)O)=C(COC(C)=O)CS[C@H]12)c1csc(N)n1 [CEFOTAXIME] | 0.25 (≈ 0.549 µM) | 0.25 | 0.25 | 0.25 | 0.06 (≈ 0.132 µM) | 16 (≈ 35.1 µM) | 16 (≈ 35.1 µM) | 8 (≈ 17.6 µM) | 8 (≈ 17.6 µM) |  |  | 0.06 (≈ 0.132 µM) | 
5 | CO/N=C(\C(=O)N[C@@H]1C(=O)N2C(C(=O)[O-])=C(C[n+]3cccc4c3CCC4)CS[C@H]12)c1csc(N)n1 [CEFPIROME] | 1 (≈ 1.94 µM) | 0.25 | 1 | 0.25 | 0.06 (≈ 0.117 µM) | 32 (≈ 62.2 µM) | 64 (≈ 124 µM) | 2 (≈ 3.89 µM) | 2 (≈ 3.89 µM) | 500 | 0.03 | 0.06 (≈ 0.117 µM) | 
6 | CC(C)(O/N=C(\C(=O)N[C@@H]1C(=O)N2C(C(=O)[O-])=C(C[n+]3ccccc3)CS[C@H]12)c1csc(N)n1)C(=O)O [CEFTAZIDIME] | 1 (≈ 1.83 µM) | 0.5 | 1 | 0.5 | 0.12 (≈ 0.22 µM) | 8 (≈ 14.6 µM) | 16 (≈ 29.3 µM) | 4 (≈ 7.32 µM) | 2 (≈ 3.66 µM) |  |  | 0.12 (≈ 0.22 µM) | 
7 | CO/N=C(\C(=O)N[C@@H]1C(=O)N2C(C(=O)O)=C(COC(N)=O)CS[C@H]12)c1ccco1 [CEFUROXIME] | 4 (≈ 9.43 µM) | 2 | 2 | 2 | 2 (≈ 4.71 µM) |  |  |  |  |  |  | 2 (≈ 4.71 µM) | 
8 | CC(=O)OCC1=C(C(=O)O)N2C(=O)[C@@H](NC(=O)Cc3cccs3)[C@H]2SC1 [CEPHALOTHIN] | 64 (≈ 161 µM) | 8 | 64 | 8 | 4 (≈ 10.1 µM) |  |  |  |  | 6000 | 0.04 | 4 (≈ 10.1 µM) | 
9 | O=C(O)[C@H]1/C(=C/CO)O[C@@H]2CC(=O)N21 [CLAVULANIC ACID] |  |  |  |  |  |  |  |  |  |  |  |  | IC50 [23]: 0.07 µM; IC50 [24]: 0.1 µM
10 | C[C@@H](O)[C@H]1C(=O)N2C(C(=O)O)=C(SCCNC=N)C[C@H]12 [IMIPENEM ANHYDROUS] |  |  |  |  |  | 0.25 (≈ 0.835 µM) | 0.25 (≈ 0.835 µM) | 0.25 (≈ 0.835 µM) | 0.25 (≈ 0.835 µM) |  |  |  | 
11 | CCN1CCN(C(=O)N[C@@H](C(=O)N[C@@H]2C(=O)N3[C@@H]2SC(C)(C)[C@@H]3C(=O)O)c2ccccc2)C(=O)C1=O [PIPERACILLIN] | > 256 | > 256 | > 256 | > 256 | 32 (≈ 61.8 µM) | > 256 | > 256 | > 256 | 16 (≈ 30.9 µM) | 500000 | 35 | 1 (≈ 1.93 µM) | MIC [25]: > 256 µg/mL; MIC [26]: > 256 µg/mL; MIC [27]: 128 µg/mL; MIC [28]: 4 µg/mL
12 | CC1(C)[C@H](C(=O)O)N2C(=O)C[C@H]2S1(=O)=O [SULBACTAM] |  |  |  |  |  |  |  |  |  |  |  |  | IC50 [23]: 1.5 µM; IC50 [24]: 0.2 µM
13 | C[C@]1(Cn2ccnn2)[C@H](C(=O)O)N2C(=O)C[C@H]2S1(=O)=O [TAZOBACTAM] |  |  |  |  |  |  |  |  |  |  |  |  | IC50 [23]: 0.35 µM; IC50 [24]: 0.1 µM
14 | CC1(C)S[C@@H]2[C@H](NC(=O)[C@H](C(=O)O)c3ccsc3)C(=O)N2[C@H]1C(=O)O [TICARCILLIN] |  |  |  |  |  | > 256 | > 256 | > 256 | 8 (≈ 20.8 µM) | 1.5e+06 | 100 |  | MIC [12]: > 256 µg/mL; MIC [13]: > 256 µg/mL; MIC [14]: > 256 µg/mL; MIC [15]: > 256 µg/mL; MIC [16]: 16 µg/mL; MIC [18]: 2 µg/mL; MIC [19]: > 256 µg/mL; MIC [20]: > 256 µg/mL; MIC [21]: > 256 µg/mL; MIC [22]: 8 µg/mL
